Sequences and labels used below:
B1: tRNA (parent)
chain: GUUCCGUUGGCGUAAUGGUAACGCGUCUCCCUCCUAAGGAGAAGACUGCGGGUUCGAGUCCCGUACGGAACG

This sample holds only a part of the variants without activity.

The variants in this data set derive from B1. Briefly: yeast fitness relative to wild type (ratio to wild type); higher = fitter; tRNA-Arg(CCU), competitive growth, 37 C, YPD. The method in brief:
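Start and end populations of a pooled competition were compared by 100-nucleotide paired-end sequencing of gene amplicons. The Saccharomyces cerevisiae strains carried tRNA-Arg(CCU) gene variants at the native genomic locus, synthesised with a 3% per-site mutation rate at 69 sites, and competed in YPD at 37°C for 24 hours in six parallel replicates. Darwinian fitness relative to wild type was based on the change in genotype frequencies. Genotypes required ≥ 100 starting reads, and estimates < 0.5 were set to 0.5.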
Regarding U2C U13C C61G, the yeast fitness was ≤ 0.5.

As for U2C G10C C24A C31U A36C A43C C55A, the yeast fitness stood at 0.546.

Consider U2C C11A C34G G51A, for which the yeast fitness was ≤ 0.5.

U2C G63A: the yeast fitness is 0.799.

For the variant U2C C11G A37G G51C A57G, the yeast fitness turned out to be 0.632.

For U2G C27U C46U G58A, the yeast fitness was determined as 0.662.

Consider U2G C11U A40G G50C, for which the yeast fitness is ≤ 0.5.

Turning to U2C G25A A42U A65C G67U, the yeast fitness came to 0.578.

As for U2C G48C C49U U53C, the yeast fitness was ≤ 0.5.

As for U2G C31G G39C C60A, the yeast fitness is ≤ 0.5.

Regarding U2G C4U C33G A37U U64G, the yeast fitness was ≤ 0.5.

In the case of U2C G6A C31U C49U, the yeast fitness was found to be 0.641.

As to U2C G12A A36U C62G, the yeast fitness is ≤ 0.5.

On to U2C C29U A37G A65G, for which the yeast fitness was ≤ 0.5.

On to U2G A15U C62A, for which the yeast fitness was found to be 0.613.

For the variant U2C G6A A42C C66U, the yeast fitness is ≤ 0.5.

Consider U2G A42U, for which the yeast fitness turned out to be 0.804.

U2C C24G A42U G67A: the yeast fitness is ≤ 0.5.

With U2C C11G C22G G56A G63A, the yeast fitness is ≤ 0.5.

Take U2G C5A G10C: the yeast fitness was ≤ 0.5.

With U2C U47A U53A, the yeast fitness was ≤ 0.5.

In the case of U2C G18A G25A, the yeast fitness was found to be 0.599.

For the variant U2G C31U U64G A65U, the yeast fitness is ≤ 0.5.

With U2C G18A C24U, the yeast fitness worked out at 0.529.

U2C U19A U26A C29A C46G U54A: the yeast fitness is ≤ 0.5.

For the variant U2G C5U A21C G48A G50C, the yeast fitness is ≤ 0.5.

U2C U3C C34U G63A: the yeast fitness was ≤ 0.5.

Consider U2C C24G C29U C62G C66A, for which the yeast fitness is ≤ 0.5.

For the variant U2G C24A A45G C61G C62U, the yeast fitness is ≤ 0.5.

With U2C G48A C60U, the yeast fitness was ≤ 0.5.

With U2C C11U G25U C29U G39A, the yeast fitness is ≤ 0.5.

With U2C U13A C61U, the yeast fitness was ≤ 0.5.

Turning to U2C C29U C66G G68A, the yeast fitness was ≤ 0.5.

Regarding U2C G67U, the yeast fitness is 0.81.

As for U2C G6A C61G, the yeast fitness was ≤ 0.5.

Regarding U2C G52C, the yeast fitness was determined as 0.661.

For the variant U2C C30U C33U, the yeast fitness came to 0.512.

For the variant U2C C46A, the yeast fitness was determined as 0.942.

For U2C C29A G63A, the yeast fitness was ≤ 0.5.

Consider U2G C4A G38C G50A, for which the yeast fitness came out at 0.713.

For U2C C31G U35A, the yeast fitness is ≤ 0.5.

Take U2C U28C A37U U53A: the yeast fitness turned out to be 0.547.

For the variant U2C U54A, the yeast fitness worked out at 0.612.

With U2C C46G G63A A70U, the yeast fitness is ≤ 0.5.

For the variant U2G C29G C33G, the yeast fitness is ≤ 0.5.

Consider U2C C27U A43G G56A, for which the yeast fitness is ≤ 0.5.

With U2C U7A C24A A37G A42U G48C U54A, the yeast fitness was ≤ 0.5.

With U2G A20C G38A, the yeast fitness was ≤ 0.5.

Take U2G C11G A20U C24G C55A C61U: the yeast fitness is ≤ 0.5.

As for U2G A40C G63A G68C, the yeast fitness was ≤ 0.5.

In the case of U2G A15U C24G U53A U64A, the yeast fitness was ≤ 0.5.

Take U2G C24G C29G C31G: the yeast fitness is 0.515.

On to U2C U47A U64A, for which the yeast fitness is ≤ 0.5.

U2C U28C C34U: the yeast fitness is ≤ 0.5.

U2C C29A C31A A40U C49U: the yeast fitness is 0.554.

For the variant U2G C4U C29G, the yeast fitness was ≤ 0.5.

Take U2C U28A G67A: the yeast fitness was ≤ 0.5.

For U2G C27A C34G A65G, the yeast fitness was ≤ 0.5.

For U2C G12A G18C C33U, the yeast fitness came out at 0.561.

Regarding U2C U8G G23A C24G G44A, the yeast fitness was ≤ 0.5.

For the variant U2C U32A A65G, the yeast fitness was ≤ 0.5.

As to U2G C5A, the yeast fitness worked out at 0.725.

With U2C U3A C31G U35A, the yeast fitness was ≤ 0.5.

Regarding U2G A20C G25A A69C, the yeast fitness was ≤ 0.5.

Turning to U2C G25C A36U G38A, the yeast fitness is ≤ 0.5.

Turning to U2C C61G A65U, the yeast fitness was 0.547.

Consider U2G C29G G44C C49G A57U, for which the yeast fitness was ≤ 0.5.

As to U2C G10C C11U C34A A37C C60A G67C, the yeast fitness worked out at 0.7.

As for U2G C4A U16C, the yeast fitness was ≤ 0.5.

In the case of U2G C11A C30A A57U, the yeast fitness is ≤ 0.5.

For U2G C24A A45G, the yeast fitness was 0.586.

U2C C22U G38C C46U: the yeast fitness is ≤ 0.5.

With U2C U26C C55A, the yeast fitness was 0.732.

In the case of U2G C27G G67U, the yeast fitness is ≤ 0.5.

U2G C27G G67C: the yeast fitness was ≤ 0.5.

U2G A21C C22U C31U C33U C62A: the yeast fitness was ≤ 0.5.

Consider U2G C11U A40U C49A, for which the yeast fitness turned out to be 0.523.

Consider U2C U35A C55A C66A, for which the yeast fitness was 0.521.

As for U2C U13C, the yeast fitness was 0.991.

Regarding U2G A36G A69U, the yeast fitness turned out to be 0.56.

On to U2C G10A U54A C62U C66A, for which the yeast fitness is ≤ 0.5.

Regarding U2G A45U C66U, the yeast fitness is 0.555.

For U2G A36U C46G C62A A69C, the yeast fitness is ≤ 0.5.

Regarding U2C G44A C46U A69C, the yeast fitness is 0.784.

With U2G C24U A69U, the yeast fitness amounted to 0.681.

U2C C61U G68A: the yeast fitness is ≤ 0.5.

As for U2G A45G, the yeast fitness was 0.869.

As to U2C G12A A15G A43U C62G, the yeast fitness was ≤ 0.5.

U2C U3G G18A A65U: the yeast fitness was ≤ 0.5.

On to U2C U35C, for which the yeast fitness is 0.829.

With U2C U35G A40C, the yeast fitness is 0.587.

Turning to U2C C33U A42C U64C A70G, the yeast fitness is ≤ 0.5.

Consider U2C C11U G68A, for which the yeast fitness worked out at 0.544.

Regarding U2C U16A A40G G48A, the yeast fitness was ≤ 0.5.

Turning to U2C G23A G38A G56C C61U, the yeast fitness is ≤ 0.5.

Turning to U2G C11U A45C U53G, the yeast fitness stood at 0.583.

Turning to U2G A20C C27U C46A, the yeast fitness was 0.614.

U2C G17A A37C: the yeast fitness was determined as 0.791.

For the variant U2G C11G G12C C49U, the yeast fitness was ≤ 0.5.

As to U2C G23C C55G, the yeast fitness turned out to be 0.553.

Take U2G A15U: the yeast fitness was determined as 0.75.

Take U2G A15G: the yeast fitness is 0.812.

On to U2C C11A G41C C61A, for which the yeast fitness was ≤ 0.5.

For U2C C29A G44C C46G C62A, the yeast fitness was ≤ 0.5.

As for U2G C27U C46U G68C, the yeast fitness amounted to 0.763.

Take U2C U28G A43U G56C A57U G67A: the yeast fitness was ≤ 0.5.

As for U2C G23C C31G C33U A42G G52C A70G, the yeast fitness is ≤ 0.5.

U2C C31G C55G: the yeast fitness turned out to be 0.569.

With U2C C33U A42G G44C, the yeast fitness is ≤ 0.5.

Turning to U2G A20U, the yeast fitness was found to be 0.757.

U2G C4U A36G A45U: the yeast fitness was determined as 0.537.

With U2C G6C C11G A15C G25C C27G C30G G38C, the yeast fitness was ≤ 0.5.

In the case of U2C C31A A70U, the yeast fitness is 0.76.

As for U2G C11G A20G C24U C31G, the yeast fitness amounted to 0.615.

As for U2G C24G G52C C66U, the yeast fitness came to 0.807.

With U2C C24U C29U C30A, the yeast fitness was found to be 0.59.

Consider U2G A43U G67C, for which the yeast fitness is 0.668.

Take U2G A65C: the yeast fitness was determined as 0.897.

For U2C G50C C60G, the yeast fitness was ≤ 0.5.

As for U2C C11U U59A, the yeast fitness worked out at 0.586.

Consider U2G C4U C34G, for which the yeast fitness was ≤ 0.5.

Take U2C G9C A69C: the yeast fitness came out at 0.524.

Consider U2C U47A A70G, for which the yeast fitness was 1.15.

Take U2C G17A A43C C49U U54A G56C A65U A70C: the yeast fitness was ≤ 0.5.

In the case of U2C C24G C61G, the yeast fitness was ≤ 0.5.

Turning to U2C U3A A40C, the yeast fitness is ≤ 0.5.

Regarding U2C C34G U59A, the yeast fitness was ≤ 0.5.

As to U2C C29U, the yeast fitness came out at 0.81.

On to U2C C29A, for which the yeast fitness turned out to be 0.659.

For the variant U2C C29G, the yeast fitness is 0.626.

For U2G A45U C46G A69C, the yeast fitness was found to be 0.537.

For the variant U2G A21G C49U, the yeast fitness turned out to be 0.708.

Regarding U2G A43G G56A, the yeast fitness came to 0.589.

Regarding U2C G18A G25A C66U, the yeast fitness is ≤ 0.5.

Consider U2C U3C C34U, for which the yeast fitness was 0.571.

For the variant U2G C4U G25A A40C C46U, the yeast fitness was ≤ 0.5.

Consider U2C G51C, for which the yeast fitness amounted to 0.687.

For U2C G51A, the yeast fitness turned out to be 0.822.

Regarding U2G C11U G23A, the yeast fitness is ≤ 0.5.

For the variant U2C G9U A20C A57G A65C, the yeast fitness was ≤ 0.5.

On to U2C U19A C24U G38A U54C C66A, for which the yeast fitness is ≤ 0.5.

As for U2C C11A C22G U54C G56A, the yeast fitness was ≤ 0.5.

For U2G C4U U16A C27G A42U U53C, the yeast fitness was found to be 0.564.

U2C U13A G39C C60G: the yeast fitness was ≤ 0.5.

For U2C C27U A43G, the yeast fitness turned out to be 0.593.

With U2C G56C, the yeast fitness was determined as 0.727.

For U2G C11U G52C C55G A70G, the yeast fitness is ≤ 0.5.

As to U2G A21G A57C G63A, the yeast fitness was ≤ 0.5.

Take U2C C29U G56A: the yeast fitness is 0.625.

On to U2C C22U A69C, for which the yeast fitness turned out to be 0.511.

Consider U2G A21G A40G, for which the yeast fitness is ≤ 0.5.

Regarding U2G A20C G38A C46A, the yeast fitness is ≤ 0.5.

Turning to U2C G10A G12A G18C C33U A69C, the yeast fitness was ≤ 0.5.

As for U2G C30U G58C G63C, the yeast fitness was 0.618.

On to U2C U8A G38C C60A, for which the yeast fitness was ≤ 0.5.

On to U2C C27G, for which the yeast fitness came out at 0.748.

For U2C C27U, the yeast fitness amounted to 0.881.

Consider U2C G18A A36C A45U C49G, for which the yeast fitness was ≤ 0.5.

As to U2C U19G A69C, the yeast fitness was 0.543.

U2C C34A: the yeast fitness worked out at 0.77.

Regarding U2C C31A G38C G50A, the yeast fitness came out at 0.604.

For the variant U2G C4U G56A C61A C62U A65U A69C, the yeast fitness is ≤ 0.5.

Turning to U2C G12C A40C, the yeast fitness is ≤ 0.5.

On to U2G A57C G68U, for which the yeast fitness was ≤ 0.5.

As for U2C C24G U26A C31G, the yeast fitness was 0.639.

Turning to U2C G9U C61G, the yeast fitness is ≤ 0.5.

Regarding U2G C4U C11G G18C U32C C34U A45U A70U, the yeast fitness was ≤ 0.5.

The values above are taken from the RNAGym collection of RNA variant scans (doi:10.1126/science.aae0568).
